Like-named read-outs stand apart in the source and are kept apart here.
How the values were obtained:
[1] = system: NCI-H460 non-small cell lung carcinoma; test: Anti-proliferative NBB assay; type: cell-based, human; settings: read-out: IC50 NCI-H460; 72 h
A2780 ovarian carcinoma = test: Anti-proliferative NBB assay; type: cell-based, human; settings: read-out: IC50 A2780; 72 h
[2] = system: PLC primary liver carcinoma; test: Anti-proliferative NBB assay; type: cell-based, human; settings: read-out: IC50 PLC; 72 h
[3] = system: HCT116 colorectal carcinoma; test: Anti-proliferative NBB assay; type: cell-based, human; settings: read-out: IC50 HCT116; 72 h
[4] = system: MDA-MB-231 triple-negative breast cancer carcinoma; test: Anti-proliferative NBB assay; type: cell-based, human; settings: read-out: IC50 MDA-MB-231; 72 h
[5] = system: CCD-19Lu normal lung fibroblast; test: Anti-proliferative NBB assay; type: cell-based, human; settings: read-out: IC50 CCD-19Lu; 72 h
NCI-H460 cells [6] = test: Cell cycle analysis by flow cytometry; type: cell-based, human; settings: 10 µM
NCI-H460 cells [7] = test: γ-H2AX immunofluorescence staining; type: cell-based, human; settings: 10 µM, 24 h post-treatment
NCI-H460 cells [8] = test: Annexin V-FITC/PI double staining, flow cytometry; type: cell-based, human; settings: 20 µM, 72 h
NCI-H460 cells [9] = test: Lysosomal integrity; type: cell-based, human; settings: 10 µM, 24 h
Outline: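 NCI-H460 cells were exposed to test compound (10 μM) for 24 h and then stained. Stains were acridine orange (10 μM), LysoTracker Deep Red with MitoTracker Green (50 nM), and pepstatin A–BODIPY FL conjugate (1 μM) co-stained with LysoTracker Deep Red. Imaging was by confocal microscopy, checking vesicular staining loss and cytosolic probe leakage against vehicle.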

LC3 (LC3-II) = test: Immunoblotting of autophagy marker LC3; type: cell-based, human; settings: Western blotting; 1a 0-30 µM 6 h or 10 µM 6-24 h; cisplatin 0-20 µM 6 h
NCI-H460 cells [10] = test: Mitochondrial depolarization assay; type: cell-based, human; settings: 10 µM, 24 h, relative to vehicle
Aqueous solubility = type: physicochemical
calf thymus DNA (ctDNA) = test: UV-vis absorption titration with DNA; type: binding; settings: complex 30 µM, Tris-HCl pH 7.4
[11] = system: telomeric G-quadruplex (HTelo) DNA; test: UV-vis absorption titration with DNA; type: binding; settings: at λmax of 345 nm
ctDNA = test: DNA binding affinity by isothermal titration calorimetry; set-up: species or system calf
[12] = system: DNA duplex bearing cytosine–cytosine (CC) mismatched base pairs; test: DNA binding affinity by ITC
[13] = target: guanine–cytosine (GC)-rich DNA; test: DNA binding affinity by ITC; settings: read-out: KD (GC-rich DNA), one-site binding model, pH 7.4
[14] = Particle size by nanoparticle tracking analysis; type: physicochemical
[15] = system: β-glucosidase (from almonds); test: Enzymatic cleavage of the glycosidic linkage, UPLC/MS; type: in vitro ADME
Outline: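 Test compound incubated with almond β-glucosidase (0.5 U mL⁻¹) in PBS pH 5.8 at 37 °C for up to 24 h. Enzyme-free controls were run in PBS pH 5.8 and pH 7.4. Release of the deglycosylated aglycone was followed over time by UPLC/MS peak tracking (retention time and m/z).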

[16] = system: different cancer cell lines; test: Anti-proliferative NBB assay, summary over several cancer cell lines; type: cell-based, human; settings: for IC50: read-out: IC50 toward different cell lines, NCI-H460 lung, PLC liver and HCT116 colorectal carcinomas
NCI-H460 cells [17] = test: Cellular uptake of platinum by ICP-MS; type: cell-based, human; settings: for decrease in Pt levels in cells: 2 h treatment
[18] = Lipophilicity measurement; type: physicochemical; settings: n-octanol / 0.9 % aqueous NaCl, 298 K
NCI-H460 cells [19] = test: Subcellular distribution of platinum content by ICP-MS; type: cell-based, human; settings: 24 h treatment
[20] = system: NCI-H460 cancer cells and CCD-19Lu normal fibroblast cells; test: Comparative cellular uptake, cancer versus normal cells, ICP-MS; type: cell-based, human
[21] = system: NCI-H460 cells stably expressing mRFP-GFP-LC3; test: Live cell imaging of mRFP-GFP-tagged LC3; type: cell-based, human; settings: 10 µM, 24 h
NCI-H460 cells [22] = test: Intracellular oxidant level; type: cell-based, human; settings: 10 µM, 24 h
[23] = system: NCI-H460 lung cancer xenografts; test: In vivo anti-tumor study; set-up: species or system nude mouse; settings: 1a 25 mg kg^−1 i.v., 14 days
Outline: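 Nude mice bearing NCI-H460 xenografts were randomised into groups (n = 6). Groups received test compound (25 mg kg⁻¹) or PBS vehicle i.v. for 14 days; cisplatin (1.5 mg kg⁻¹ i.v.) on a similar regimen served as positive control. Tumour volume was tracked. Dissected tumours were weighed and examined by H&E and Ki-67 immunohistochemistry. Data are given as mean ± standard error.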

[24] = In vivo systemic toxicity; set-up: species or system nude mouse
Outline: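 Tumour-bearing nude mice (n = 6) received test compound (25 mg kg⁻¹ i.v.) or PBS vehicle for 14 days. Body weight was tracked throughout. At day 14, major organs were harvested for H&E histology, and blood was analysed for ALT and creatinine.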

Compound: N.N.[Cl][Pt][Cl] [Cisplatin, reference compound]
- IC50 [1]: 6.9 ± 0.5 µM
- IC50 (A2780 ovarian carcinoma): 8.9 ± 0.7 µM
- IC50 [2]: 9.1 ± 1.2 µM
- IC50 [3]: 5.1 ± 0.4 µM
- IC50 [4]: 19.7 ± 1.6 µM
- IC50 [5]: 30.8 ± 4.9 µM
- increase in G2/M populations (NCI-H460 cells [6]; 24 h, versus vehicle): 53.7%
- γ-H2AX foci in nuclei (NCI-H460 cells [7]): even more markedly increased
- late apoptosis (annexin V-positive and PI-positive) (NCI-H460 cells [8]): 87.2%
- lysosomal integrity (NCI-H460 cells [9]): negligible damage to the cellular lysosomes
- level of LC3-II (LC3 (LC3-II)): dose-dependent increase
- decrease in red fluorescence of JC-1 (mitochondrial depolarization) (NCI-H460 cells [10]): 8.3%

Compound: [Pt(tpy)(C?CArOGlu)](CF3SO3) [Complex 1a]
- solubility (water) (Aqueous solubility): 8600 µg/mL
- bathochromic (red) shift of lowest-energy absorption band upon addition of ctDNA (calf thymus DNA (ctDNA)): 42 nm
- hypochromism upon addition of ctDNA (calf thymus DNA (ctDNA); lowest-energy absorption band): 16.8%
- hypochromism upon addition of HTelo DNA [11]: 19.6%
- fold lower KD than 2 (ctDNA) (ctDNA; 1a versus 2): 27.5 fold
- Kd (ctDNA; read-out: KD (ctDNA), ITC, one-site binding model, pH 7.4): 0.48 µM
- fold higher binding affinity than 2 (CC mismatched DNA) ([12]; 1a versus 2): 4.3 fold
- Kd ([12]; read-out: KD (CC mismatched DNA), ITC, one-site binding model, pH 7.4): 19.6 µM
- Kd [13]: 74.1 µM
- average hydrodynamic diameter ([14]; RPMI 1640 cell culture medium containing 10% fetal bovine serum): 87.3 ± 4.6 nm
- average hydrodynamic diameter ([14]; aqueous solution containing 1% DMSO, 100 µM): 139.6 ± 2.5 nm
- conversion of 1a into 1d ([15]; buffer control without β-glu, PBS pH 5.8, 24 h): ca. 2%
- conversion of 1a into 1d ([15]; β-glu 0.5 U mL^−1, PBS pH 5.8, 37 °C, 24 h): more than 70%
- IC50 [1]: 7.1 ± 0.3 µM
- IC50 (A2780 ovarian carcinoma): 8.7 ± 0.2 µM
- IC50 [2]: 17.2 ± 1.2 µM
- IC50 [3]: 7.5 ± 0.6 µM
- IC50 [4]: 23.8 ± 5.8 µM
- IC50 [5]: > 100 µM
- fold higher anti-proliferative activity than 1b ([16]; most of the cancer cell lines, 72 h): 1.4- to 2.4 fold
- IC50 ([16]; 24 h post-treatment): > 100 µM
- IC50 ([16]; after 48 h): 54.6 to 74.5 µM
- increase in G0/G1 populations (NCI-H460 cells [6]; 24 h, versus vehicle): 9.3%
- change in cell populations on prolonging treatment to 48 h (NCI-H460 cells [6]; 48 h compared with 24 h): no significant increase in cell populations
- γ-H2AX foci in nuclei (NCI-H460 cells [7]): some significant fluorescent γ-H2AX foci
- necrotic cell death (annexin V-negative and PI-positive) (NCI-H460 cells [8]): 91%
- fold higher intracellular Pt level than 1b (NCI-H460 cells [17]; 10 µM, after 24 h): ca. 3.2 fold
- fold higher intracellular Pt level than 1c (NCI-H460 cells [17]; 10 µM, after 24 h): ~8 fold
- fold higher intracellular Pt level than 1d (NCI-H460 cells [17]; 10 µM, after 24 h): ~1.6 fold
- decrease in Pt levels in cells (NCI-H460 cells [17]; hypertonic sucrose (450 mM)): 27.4%
- decrease in Pt levels in cells (NCI-H460 cells [17]; incubation at 4 °C): 77.1%
- reduction in the cellular Pt level (upper figure) (NCI-H460 cells [17]; low temperature (4 °C) or inhibition of endocytosis): up to 80%
- decrease in Pt levels in cells (NCI-H460 cells [17]; nocodazole (50 µM)): 41.9%
- lipophilicity (log P) [18]: −0.88
- Pt content in cytosolic fraction (NCI-H460 cells [19]): 55%
- Pt content in mitochondrial fraction (NCI-H460 cells [19]): 37%
- Pt content in nuclear fraction (NCI-H460 cells [19]): 9%
- fold higher Pt accumulation in NCI-H460 than in CCD-19Lu cells [20]: 1.9 fold
- lysosomal integrity (NCI-H460 cells [9]): disruption of lysosomes
- level of LC3-II (LC3 (LC3-II)): increased levels
- Pearson's colocalization coefficient of green and red LC3 puncta [21]: 0.64
- decrease in red fluorescence of JC-1 (mitochondrial depolarization) (NCI-H460 cells [10]): ca. 21%
- increment in DCF fluorescence intensity versus vehicle control (NCI-H460 cells [22]): ~1.2 fold
- immunohistochemical staining for Ki-67 in tumor specimens [23]: significant reduction
- histopathology of major organs (heart, liver, spleen, lungs and kidneys) ([24]; 25 mg kg^−1 i.v., after 14 days, H&E): No obvious histopathological lesion
- plasma level of alanine aminotransferase (ALT) ([24]; 25 mg kg^−1 i.v., day 14): comparable to those in the vehicle control
- plasma level of creatinine (CREA) ([24]; 25 mg kg^−1 i.v., day 14): comparable to those in the vehicle control
- death or weight loss of mice ([24]; throughout the 14-day treatment period): None of the mice died or displayed any sign of weight loss
